The values that follow come from ChEMBL document CHEMBL1149438, “Antimalarial activity of 4-(5-trifluoromethyl-1H-pyrazol-1-yl)-chloroquine analogues” (Bioorg Med Chem Lett, 2006).

Structures are written as SMILES. Converted amounts (≈) assume the structure as drawn.

Broadly, the IC50 is the midpoint of a concentration-inhibition curve.

One assay has as its system Plasmodium falciparum. Nature of the assay: Antimalarial activity against chloroquine-resistant Plasmodium falciparum W2 infected human erythrocytes. It is filed as functional, organism-based. The method in brief: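 P. falciparum W2 (chloroquine-resistant) grown in human O+ erythrocytes, RPMI 1640 with 10% human plasma. Sorbitol-synchronized trophozoites plated at 2% parasitaemia, 2.5% haematocrit. Molecules dissolved in ethanol, serially diluted in hypoxanthine-free RPMI 1640, chloroquine reference run in parallel. Growth read by [³H]hypoxanthine incorporation. IC50 taken relative to drug-free control cultures.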

Assay [1] deals with Plasmodium berghei. Nature of the assay: Growth inhibition of Plasmodium berghei infected BALB/c mice (Mus musculus) at 15 mg/kg subcutaneous dose. It counts as functional, NK65. On the set-up: scale not given: the % may be the effect or the level left.
The test system of assay [2] is Plasmodium berghei. As to the kind of experiment: Growth inhibition of Plasmodium berghei in BALB/c mice (Mus musculus) at 15 mg/kg peroral dose. It is filed as functional, NK65. On the set-up: scale not given: the % may be the effect or the level left. To be noted: route oral.
Assay [3] relates to Plasmodium berghei. Nature of the assay: Growth inhibition of Plasmodium berghei infected BALB/c mice (Mus musculus) at 20 mg/kg perorallydose. On the set-up: scale not given: the % may be the effect or the level left. It is filed as functional, NK65. As to conditions: route oral. The method in brief:
(§1)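 Balb/c mice infected with blood-stage P. berghei, 6 per group, given 20 mg/kg orally or subcutaneously. Controls were untreated or saline-treated mice, plus mice given non-curative chloroquine. Blood smears were methanol-fixed and Giemsa-stained, and parasitaemia was counted in 1000 to 6000 erythrocytes. Percent reduction of parasite growth is relative to non-treated mice at day 7 post-inoculation.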

The test system of assay [4] is Plasmodium berghei. As to the kind of experiment: Growth inhibition of Plasmodium berghei infected BALB/c mice (Mus musculus) at 20 mg/kg subcutaneous dose. It is filed as functional, NK65. On the set-up: scale not given: the % may be the effect or the level left. The gist of the method:
as §1

On to `FC(F)(F)c1cc(-c2ccccc2)nn1-c1ccnc2cc(Cl)ccc12`, for which, in the assay with Plasmodium falciparum, the 50% inhibitory concentration (IC50) worked out at 9.53 µg/mL (≈ 25.5 µM).
With `OC1(C(F)(F)F)CC(c2ccc(F)cc2)=NN1c1ccnc2cc(Cl)ccc12` (stereo not given), inhibition in the assay with Plasmodium falciparum was half-maximal at 2.13 µg/mL (≈ 5.2 µM) (IC50).
The same measure, in the same setting: in the case of `Cc1cc(C(F)(F)F)n(-c2ccnc3cc(Cl)ccc23)n1` it was 4.29 µg/mL (≈ 13.8 µM); in that of `Cc1ccc(C2=NN(c3ccnc4cc(Cl)ccc34)C(O)(C(F)(F)F)C2)cc1` (stereo not given), 3.04 µg/mL (≈ 7.49 µM).
As to `O=[N+]([O-])c1ccc(-c2cc(C(F)(F)F)n(-c3ccnc4cc(Cl)ccc34)n2)cc1`, the IC50 in the assay on Plasmodium falciparum was more than 50 µg/mL.
Turning to `COc1ccc(C2=NN(c3ccnc4cc(Cl)ccc34)C(O)(C(F)(F)F)C2)cc1` (stereo not given), the IC50 in the assay with Plasmodium falciparum is more than 50 µg/mL.
As to `CCN(CC)CCCC(C)Nc1ccnc2cc(Cl)ccc12` (stereo not given) [CHLOROQUINE], the figures for the Activity in the assay on Plasmodium berghei [1] and in the assay on Plasmodium berghei [2] were 100% and 53%, respectively.
Turning to `OC1(C(F)(F)F)CC(c2ccccc2)=NN1c1ccnc2cc(Cl)ccc12` (stereo not given), the Activity in the assay on Plasmodium berghei [3] and with Plasmodium berghei [4] was 0% each time. Further, half-maximal inhibition in the assay with Plasmodium falciparum (IC50) was put at 1.39 µg/mL (≈ 3.55 µM).
Consider `O=[N+]([O-])c1ccc(C2=NN(c3ccnc4cc(Cl)ccc34)C(O)(C(F)(F)F)C2)cc1` (stereo not given), for which the IC50 in the assay with Plasmodium falciparum was 5.71 µg/mL (≈ 13.1 µM).
`FC(F)(F)c1cc(-c2ccc(Cl)cc2)nn1-c1ccnc2cc(Cl)ccc12` gave a half-inhibitory concentration (IC50) in the assay on Plasmodium falciparum of more than 50 µg/mL.
On the same count and under the same terms, the same measure for `Fc1ccc(-c2cc(C(F)(F)F)n(-c3ccnc4cc(Cl)ccc34)n2)cc1`: 27.6 µg/mL (≈ 70.5 µM).
The compound `FC(F)(F)c1cc(-c2ccc(-c3ccccc3)cc2)nn1-c1ccnc2cc(Cl)ccc12` registered an IC50 in the assay with Plasmodium falciparum of 18.5 µg/mL (≈ 41.2 µM).
The compound `OC1(C(F)(F)F)CC(c2ccc(-c3ccccc3)cc2)=NN1c1ccnc2cc(Cl)ccc12` (stereo not given) had an IC50 in the assay with Plasmodium falciparum of 2.12 µg/mL (≈ 4.53 µM).
`OC1(C(F)(F)F)CC(c2ccc(Br)cc2)=NN1c1ccnc2cc(Cl)ccc12` (stereo not given): the Activity with Plasmodium berghei [3] came out at 0%; in the assay on Plasmodium berghei [4], 82%. The compound further displayed an IC50 in the assay with Plasmodium falciparum of 1.55 µg/mL (≈ 3.29 µM).
Compound `FC(F)(F)c1cc(-c2ccc(Br)cc2)nn1-c1ccnc2cc(Cl)ccc12` registered an IC50 in the assay with Plasmodium falciparum of more than 50 µg/mL.
The compound `COc1ccc(-c2cc(C(F)(F)F)n(-c3ccnc4cc(Cl)ccc34)n2)cc1` came in with an IC50 in the assay with Plasmodium falciparum of more than 50 µg/mL.
As for `OC1(C(F)(F)F)CC(c2ccc(Cl)cc2)=NN1c1ccnc2cc(Cl)ccc12` (stereo not given), the Activity worked out at 0% in the assay on Plasmodium berghei [3] and 47% with Plasmodium berghei [4]. In addition, in the assay with Plasmodium falciparum, half-maximal inhibition (IC50) required 1.69 µg/mL (≈ 3.97 µM).
The compound `Cc1ccc(-c2cc(C(F)(F)F)n(-c3ccnc4cc(Cl)ccc34)n2)cc1` displayed an IC50 in the assay with Plasmodium falciparum of more than 50 µg/mL.
